The values that follow come from ChEMBL document CHEMBL1143077, “Synthesis of 2-[3-(7-Chloro-quinolin-4-ylamino)-alkyl]-1-(substituted phenyl)-2,3,4,9-tetrahydro-1H-beta-carbolines as a new class of antimalarial agents” (2008).

In brackets after ≈: the same amount, converted by molar mass.

For the test, the system named is Plasmodium falciparum. In words: Antimalarial activity against chloroquine-sensitive Plasmodium falciparum NF54 after 36-40 hrs. The format is functional. The essentials: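 Rieckmann microassay: NF-54 kept in RPMI-1640 with 25 mM HEPES, 1% D-glucose, 0.23% sodium bicarbonate, 10% heat-inactivated human serum. Ring stage obtained by 5% D-sorbitol synchronization; ~1% parasitemia, 3% haematocrit. Compound 0.25–50 µg/ml, duplicate wells, 37 °C in candle jar. Giemsa smears scored microscopically; MIC taken as lowest concentration blocking full maturation to schizonts.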
For orientation: MIC means the lowest concentration that inhibits growth of the organism. The low end stands for greater potency, the high end for weaker potency. In the case of `COC(=O)[C@H]1Cc2c([nH]c3ccccc23)[C@H](c2ccc(C(C)C)cc2)N1CCCNc1ccnc2cc(Cl)ccc12`, the MIC stood at 0.22 µM (≈ 0.125 µg/mL). This counts as sub-micromolar.

Consider `COC(=O)[C@H]1Cc2c([nH]c3ccccc23)[C@H](c2ccc(SC)cc2)N1CCCNc1ccnc2cc(Cl)ccc12`, for which the MIC was determined as 17.5 µM (≈ 10 µg/mL).

In the case of `COC(=O)[C@@H]1Cc2c([nH]c3ccccc23)[C@H](c2ccc(C(C)C)cc2)N1CCCNc1ccnc2cc(Cl)ccc12`, the lowest concentration to inhibit growth (MIC) was 0.22 µM (≈ 0.125 µg/mL).

`COC(=O)[C@@H]1Cc2c([nH]c3ccccc23)[C@@H](c2ccc(C(C)C)cc2)N1CCNc1ccnc2cc(Cl)ccc12`: the MIC is 18.1 µM (≈ 10 µg/mL). This MIC lies about 82-fold higher than the previous one.

`COC(=O)[C@@H]1Cc2c([nH]c3ccccc23)[C@H](c2ccc(C(C)C)cc2)N1CCNc1ccnc2cc(Cl)ccc12` came in with an MIC of 18.1 µM (≈ 10 µg/mL).

Turning to `COC(=O)[C@@H]1Cc2c([nH]c3ccccc23)[C@@H](c2ccc(C(C)C)cc2)N1CCCNc1ccnc2cc(Cl)ccc12`, the MIC worked out at 0.05 µM (≈ 0.0284 µg/mL).

The compound `COC(=O)[C@H]1Cc2c([nH]c3ccccc23)[C@H](c2ccc(Cl)cc2)N1CCCNc1ccnc2cc(Cl)ccc12` came in with an MIC of 1.79 µM (≈ 1 µg/mL).

`COC(=O)[C@@H]1Cc2c([nH]c3ccccc23)[C@@H](c2ccc(C)cc2)N1CCCNc1ccnc2cc(Cl)ccc12` registered an MIC of 0.06 µM (≈ 0.0323 µg/mL).

In turn, `COC(=O)[C@H]1Cc2c([nH]c3ccccc23)[C@@H](c2ccc(C(C)C)cc2)N1CCCNc1ccnc2cc(Cl)ccc12` came in with a minimal inhibitory concentration (MIC) of 0.22 µM (≈ 0.125 µg/mL).

As for `COC(=O)[C@@H]1Cc2c([nH]c3ccccc23)[C@H](c2ccc(OC)cc2)N1CCCNc1ccnc2cc(Cl)ccc12`, it took 3.61 µM (≈ 2 µg/mL) to inhibit growth (MIC).

For the compound `CCc1ccc([C@@H]2c3[nH]c4ccccc4c3C[C@H](C(=O)OC)N2CCCNc2ccnc3cc(Cl)ccc23)cc1`, 0.11 µM (≈ 0.0608 µg/mL) was the least that counted as inhibitory (MIC).

`COC(=O)[C@H]1Cc2c([nH]c3ccccc23)[C@H](c2ccc(C)cc2)N1CCNc1ccnc2cc(Cl)ccc12` registered an MIC of 19.1 µM (≈ 10 µg/mL).

As to `COC(=O)[C@H]1Cc2c([nH]c3ccccc23)[C@@H](c2ccc(OC)cc2)N1CCCNc1ccnc2cc(Cl)ccc12`, the MIC is 3.61 µM (≈ 2 µg/mL). Compared with the last compound, the MIC is about 5.3-fold lower.

With `COC(=O)[C@H]1Cc2c([nH]c3ccccc23)[C@@H](c2ccc(C(C)C)cc2)N1CCNc1ccnc2cc(Cl)ccc12`, the MIC came out at 18.1 µM (≈ 10 µg/mL). Compared with the last compound, the MIC is about 5-fold higher.

With `COC(=O)[C@@H]1Cc2c([nH]c3ccccc23)[C@H](c2ccc(Cl)cc2)N1CCCNc1ccnc2cc(Cl)ccc12`, the MIC came to 3.58 µM (≈ 2 µg/mL).

As for `COC(=O)[C@@H]1Cc2c([nH]c3ccccc23)[C@H](c2cc(OC)c(OC)c(OC)c2)N1CCCNc1ccnc2cc(Cl)ccc12`, the minimum inhibitory concentration (MIC) worked out at 16.3 µM (≈ 10 µg/mL).

For `COC(=O)[C@H]1Cc2c([nH]c3ccccc23)[C@H](c2cc(OC)c(OC)c(OC)c2)N1CCCNc1ccnc2cc(Cl)ccc12`, the MIC came out at 16.3 µM (≈ 10 µg/mL).

For `COC(=O)[C@@H]1Cc2c([nH]c3ccccc23)[C@@H](c2ccc(OC)cc2)N1CCCNc1ccnc2cc(Cl)ccc12`, the MIC stood at 3.61 µM (≈ 2 µg/mL).

On to `COC(=O)[C@H]1Cc2c([nH]c3ccccc23)[C@H](c2ccc(C)cc2)N1CCCNc1ccnc2cc(Cl)ccc12`, for which the MIC was found to be 0.46 µM (≈ 0.248 µg/mL).

As for `COC(=O)[C@H]1Cc2c([nH]c3ccccc23)[C@H](c2ccc(OC)cc2)N1CCCNc1ccnc2cc(Cl)ccc12`, the MIC turned out to be 18.1 µM (≈ 10 µg/mL).

Compound `COC(=O)[C@H]1Cc2c([nH]c3ccccc23)[C@H](c2ccc(Br)cc2)N1CCCNc1ccnc2cc(Cl)ccc12` displayed an MIC of 16.6 µM (≈ 10 µg/mL).

Compound `COC(=O)[C@@H]1Cc2c([nH]c3ccccc23)[C@H](c2ccc(SC)cc2)N1CCCNc1ccnc2cc(Cl)ccc12` registered an MIC of 17.5 µM (≈ 10 µg/mL).

`COC(=O)[C@H]1Cc2c([nH]c3ccccc23)[C@H](c2ccc(C(C)C)cc2)N1CCNc1ccnc2cc(Cl)ccc12` gave a minimum inhibitory concentration (MIC) of 18.1 µM (≈ 10 µg/mL).

The compound `CCN(CC)CCCC(C)Nc1ccnc2cc(Cl)ccc12` (centres undefined) [CHLOROQUINE] gave an MIC of 0.391 µM (≈ 0.125 µg/mL).
